VIM-2 inh: inhibitors of Pseudomonas aeruginosa VIM-2 metallo-beta-lactamase; hit rate 0.89% among 290,000; inhibition, % at 5.6 µM; purified VIM-2, nitrocefin hydrolysis, epi-absorbance fluorescence;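 active = inhibition above the mean of all tested compounds plus 3 SD, cutoff set per screening run, cut at about 7.5% in these data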;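 note: red hydrolysis product quenches plate fluorescence so inhibitors raise well fluorescence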
PvdQ inh: blocks Pseudomonas aeruginosa PvdQ acylase activity; purified PvdQ acylase, fluorescence plate reader; inhibition, % at 10 µM; hit rate 0.063% among 340,000; in the data active = inhibition above about 30%, passing the limit was not always enough
HKDC1 inh: HKDC1 (human) hexokinase inhibition; AID 493160; inhibition, % at 20 µM; Q2TB90; recombinant HKDC1, G6PDH/diaphorase resazurin coupled fluorescence; hit rate 0.16% among 340,000;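 active = inhibition above about 35% when tested at 20 µM, limit read from the data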
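test system = in-house recombinant HK5 (HKDC1) enzyme | amount = HKDC1 at 5 µg/mL | control set = DMSO-enzyme wells negative, buffer-substituted wells positive | compound = one dose of 20 µM, 1% DMSO | schedule = reaction time 90 min, room temperature, protected from light | technique = resorufin fluorescence at 613 nm | reagent = glucose with 1 mM ATP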
ATG4B inh: inhibitors of human ATG4B cysteine protease | Q9Y4P1 | ATG4B cleavage of LC3-PLA2, NBD-HPC fluorescence, 1 h | inhibition, % at 8.33 µM | hit rate 0.51% among 340,000 | AID 504462; in the data active = inhibition above about 40%
Target sequence (Q9Y4P1 whole entry, looked up): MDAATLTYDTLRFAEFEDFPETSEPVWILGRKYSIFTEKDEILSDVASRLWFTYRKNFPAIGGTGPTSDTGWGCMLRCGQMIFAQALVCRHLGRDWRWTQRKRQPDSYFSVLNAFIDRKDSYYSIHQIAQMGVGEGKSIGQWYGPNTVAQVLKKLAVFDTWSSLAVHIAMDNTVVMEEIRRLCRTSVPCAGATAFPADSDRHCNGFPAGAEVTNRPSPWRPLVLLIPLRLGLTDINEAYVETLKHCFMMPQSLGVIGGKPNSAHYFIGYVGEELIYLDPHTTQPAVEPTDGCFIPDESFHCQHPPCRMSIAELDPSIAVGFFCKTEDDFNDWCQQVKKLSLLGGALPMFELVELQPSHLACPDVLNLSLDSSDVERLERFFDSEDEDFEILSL
MIN6 prolif: inducers of beta-cell replication in MIN6 cells; MIN6 cells proliferation, ATPlite luminescence, 48 h; cells starved in 0.2% serum; 100% = growth in 10% serum; proliferation, % at 10 µM; hit rate 0.29% among 330,000; AID 2380;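 active = compounds whose signal lies at least 3.5 SD above the mean of all wells on their plate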
IMP-1 inhibitor: inhibitors of Pseudomonas aeruginosa IMP-1 metallo-beta-lactamase; purified IMP-1, nitrocefin hydrolysis, epi-absorbance fluorescence; inhibition, % at 5.6 µM; hit rate 0.45% among 290,000; AID 1556;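 active = inhibition above the mean plus 3 SD of all compounds in the same screening run, cut at about 4.5% in these data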
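assay system = purified recombinant IMP-1 metallo-beta-lactamase enzyme | schedule = 15 min preincubation plus 25 min reaction at 25 °C | signal = Epi-absorbance fluorescence, 480 nm excitation, 530 nm emission | read-out basis = percent inhibition from optical density relative to buffer-blank wells | controls = IMP-1 with DMSO as 0%, enzyme-free DMSO as 100%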
Of the large screens only hits and unclear results are named; the others gave an inactive call. In the library only some 2% were active in any assay of this set; here they are far more common.

Cc1ccc(NC(=O)COc2coc(CN3CCc4ccccc43)cc2=O)c(C)c1	none (no result: VIM-2 inh, IMP-1 inhibitor)
Cc1cc(-c2n[nH]c(=S)n2-c2ccccc2C)cs1	VIM-2 inh 11
N#CC(OC(=O)c1ccccc1)c1cccc([N+](=O)[O-])c1 (stereo not drawn)	PvdQ inh 72.0 (no result: VIM-2 inh, MIN6 prolif, IMP-1 inhibitor)
O=C1CC(Cc2ccc(Br)cc2)C(=O)N1c1ccccc1 (stereo not drawn)	none
CC1=CC(C)(C)N(C(=O)CNC2CCCC2)c2cc(C)ccc21	IMP-1 inhibitor 33.6
Cc1cnc(C(=O)OCC(=O)NCc2ccccc2)cn1	none
CCOC(=O)C1C(=O)NC(C(=O)OCC)(C(=O)OCC)C1C(C)CC (stereo not drawn)	none (no result: VIM-2 inh, MIN6 prolif, IMP-1 inhibitor)
Cc1cc(NCCN2CCCCC2)n2c(nc3ccccc32)c1C#N	VIM-2 inh 8.7 (no result: PvdQ inh, HKDC1 inh, ATG4B inh, MIN6 prolif)
Cc1ccc(Sc2oc(/C=N/n3cnnc3)cc2Br)cc1	none
Cc1c(C)c2ccc(OCC(=O)Nc3ccc(S(N)(=O)=O)cc3)c(C)c2oc1=O	VIM-2 inh 7.8
COc1ccc(NC(=O)Cn2nnc(C(=O)Nc3ccc(F)c(Cl)c3)c2N)cc1	IMP-1 inhibitor 8.1
Cc1nc2sc(C)c(C)c2c(=O)[nH]1	none
Cc1nc(N2CCC(C)CC2)c2oc3ccccc3c2n1	none
Cc1ccnc2nc(C(=O)Nc3nc4ccccc4s3)nn12	IMP-1 inhibitor 5.0
CN(C)N=Nc1ccc(S(N)(=O)=O)cc1	none
COc1cc(C(=O)N2C(=O)CCC2=O)cc(OC)c1OC	none
O=C(O)c1ccc(S(=O)(=O)c2ccc3c(c2)C(=O)N(NC(=O)c2ccncc2)C3=O)cc1	none
CC(=O)Nc1ccc(C(=O)CN2CCN(c3ccccc3)CC2)cc1	IMP-1 inhibitor 22
OCCN1CCN(Cc2cc(Cl)c3cccnc3c2O)CC1	none
CCN=C1S/C(=C\c2cc(OCC)c(O)cc2Br)C(=O)N1CC	VIM-2 inh 7.8 (no result: MIN6 prolif)
CCOC(=O)c1cnc2c(C)cc(C)cc2c1NCCCN1CCOCC1	VIM-2 inh 9.6
COc1nc(Nc2ccccc2F)nc(OC)n1	none
Cc1ccc(-c2ccc(/C=N/N3C(=O)C4C5C=CC(C6CC56)C4C3=O)o2)c([N+](=O)[O-])c1 (stereo not drawn)	none
CC(=O)N1CCN(c2ccc(C(N)=O)cc2[N+](=O)[O-])CC1	none
COc1ccc(Br)cc1S(=O)(=O)NCCc1cccs1	none (no result: VIM-2 inh, IMP-1 inhibitor)
CC1(C)Oc2ccc3ccc(=O)oc3c2-c2cn[nH]c21	VIM-2 inh 8.0
CC(=O)c1c(C)[nH]c(C(=O)OCc2nnc(-c3ccc([N+](=O)[O-])cc3)o2)c1C	none (no result: VIM-2 inh, IMP-1 inhibitor)
COc1ccc(CNc2c(C(=O)O)cnc3c2cnn3C)cc1	VIM-2 inh 9.9
c1ccc2c(N3CCCCC3)nc(N3CCCC3)nc2c1	VIM-2 inh 10.8
O=C(NCc1ccccc1)C(=O)Nc1nccs1	none
Cc1cccn2c(=O)c3cc(S(=O)(=O)c4ccccc4)c(=N)n(Cc4cccnc4)c3nc12	VIM-2 inh 10.2
CC1=C(C(=O)OCc2ccccc2)C(c2ccc3c(c2)OCO3)NC(=O)N1CCCC(=O)O (stereo not drawn)	none (no result: VIM-2 inh, IMP-1 inhibitor)
C#CCOCCOCCOCCNc1nc(N2CCN(C(=O)CCCCCCCCCCNC(=O)[C@H](CCCCN)n3cc(CCO)nn3)CC2)nc(N2CCN(C(=O)CCCCCCCCCCNC(=O)[C@H](CCCN=C(N)N)n3cc(C[C@@H](C)CC)nn3)CC2)n1	ATG4B inh 70 (no result: VIM-2 inh, IMP-1 inhibitor)
COc1ccc(/C=C2/SC(=S)N(CCC(=O)N3CCN(C)CC3)C2=O)cc1	none
CCCc1cc(=O)oc2cc(OCC(=O)NCCCn3ccnc3)ccc12	VIM-2 inh 9.0
Cc1cc2nc3ccc(=[N+](C)C)cc-3sc2cc1N	HKDC1 inh 46.9 (no result: MIN6 prolif)
Cc1cc(C)n2nc(C(=O)Nc3ccc4c(c3)OCO4)cc2n1	IMP-1 inhibitor 4.7
Cc1cc(C)c2cc(CN(Cc3ccco3)C(=S)NCC3CCCO3)c(=O)[nH]c2c1 (stereo not drawn)	none
CCOC(=O)c1ccc(N2Cc3ccccc3C2=NC(=O)c2cccc([N+](=O)[O-])c2)cc1	PvdQ inh 45 (no result: VIM-2 inh, IMP-1 inhibitor)
Cc1cc(Cl)ccc1NC(=S)N1CCN(Cc2ccc3c(c2)OCO3)CC1	none
O=C(Nc1ccccc1)C(=O)Nc1cccnc1	none
Cn1c(SCc2ccc(F)cc2)nnc1-c1ccccn1	none
COc1ccc(-c2cn(CCO)c(-c3ccncc3)n2)cc1	none (no result: VIM-2 inh, IMP-1 inhibitor)
CC(=O)Oc1ccc(C(=O)Nc2ccc(S(=O)(=O)N3CCOCC3)cc2)cc1	none
Oc1ccc(Cl)cc1C=NCCc1ccccc1	ATG4B inh 43
CC(C)c1nnc(NC(=O)C2CCN(C(=O)Nc3ccccc3)CC2)s1	none
Cc1ccc(S(=O)(=O)N2CCC(=O)N2)cc1	VIM-2 inh 8.6
O=C(NCC1CCCO1)C1CCCN(S(=O)(=O)c2cc(Cl)ccc2Cl)C1 (stereo not drawn)	none
O=C(O)C1CSC2c3ccccc3C(=O)N12 (stereo not drawn)	IMP-1 inhibitor 11
S=C(NCCSCc1ccc(Cl)cc1Cl)Nc1ccccc1	none
COCCCNC(=O)c1ccc(Cn2c(=O)c3ccccc3n(Cc3ccccc3C#N)c2=O)cc1	none
COc1ccc(C(=O)c2c3ccc(C(F)(F)F)cc3[n+]([O-])n2CCCN)cc1	none (no result: VIM-2 inh, IMP-1 inhibitor)
COCC(N)(c1ccccc1)c1nc2ccccc2n1C (stereo not drawn)	VIM-2 inh 9.0
N=c1oc2ccc(Br)cc2cc1C(=O)NCc1ccc(F)cc1	none
COc1ccc(CCNC(=O)c2cccc(S(=O)(=O)N3CCc4ccccc4C3)c2)cc1	PvdQ inh 44 (no result: VIM-2 inh, IMP-1 inhibitor)
Cc1ccc2nc(N=C(N)N)nc(C)c2c1	VIM-2 inh 10.9
CCOC(=O)NC(O)C(=O)c1cccs1 (stereo not drawn)	MIN6 prolif 5.0
CN(Cc1c(O)ccc2c1oc(=O)c1ccccc12)C1CCCCC1	VIM-2 inh 8.7
O=S(=O)(c1ccccc1)N1N=C(c2ccc(Br)cc2)CC1c1ccco1 (stereo not drawn)	none
Cc1cc(NC(=O)CCC(=O)N(Cc2ccco2)C(C)(C)C(=O)NC2CCCCC2)no1	none
O=C(NCCc1ccc(Cl)cc1)C1CCCN1C(=O)Nc1ccccc1 (stereo not drawn)	none
O=C(O)c1cc(Cl)c2c(c1)[C@@H]1C=CC[C@@H]1[C@H](c1ccc(S(=O)(=O)N3CCOCC3)cc1)N2	IMP-1 inhibitor 11 (no result: MIN6 prolif)
O=C(Cc1ccccc1)Nc1nc2ccccc2s1	none
COc1ccc(NC(=O)COc2nc3ccccc3nc2N2CCOCC2)c(OC)c1	none
Cn1c(SCC(=O)Nc2cccc(S(=O)(=O)NC3=NCCCCC3)c2)nnc1-c1ccncc1	none
O=C(O)/C(=C\c1ccccc1OC(F)F)c1ccc(-c2ccccc2)cc1	IMP-1 inhibitor 7.3
Cc1ccc(S(=O)(=O)N2CCN(c3ccnc4cc(Cl)ccc34)CC2)cc1	VIM-2 inh 10
CC1=CC(C)C(C(=O)O)C(C(=O)N2CCN(C)CC2)C1 (stereo not drawn)	VIM-2 inh 9.3
O=C1C2C(c3ccccc3)C=CC(c3ccccc3)C2C(=O)N1c1cccnc1 (stereo not drawn)	IMP-1 inhibitor 6.2

Bioassay records as filed in PubChem.
